According to ChEMBL document CHEMBL2203212, “Peptides and Pseudopeptides as SIRT6 Deacetylation Inhibitors” (ACS Med Chem Lett, 2012):
Calls of active or inactive are those of the source. The calls are words filed in the database; no cut-off is given here. Square brackets hold non-standard residues; d marks the D form. Peptide text beside a SMILES is read from it. Lys(Thioacetyl) = CC(=S)NCCCC[C@H](N)C(=O)O

The compounds below were run against T1, NAD-dependent protein deacylase sirtuin-6 (Homo sapiens, UniProt Q8N6T7) (assay: Inhibition of human recombinant SIRT6 assessed as 7-amino-4-methylcoumarin labelled Arg-His-Lys-Lys(epsilon-acetyl) substrate deacetylation at 200 uM after 90 mins by Fluor-de-Lys assay).
T1 sequence (Q8N6T7 whole entry): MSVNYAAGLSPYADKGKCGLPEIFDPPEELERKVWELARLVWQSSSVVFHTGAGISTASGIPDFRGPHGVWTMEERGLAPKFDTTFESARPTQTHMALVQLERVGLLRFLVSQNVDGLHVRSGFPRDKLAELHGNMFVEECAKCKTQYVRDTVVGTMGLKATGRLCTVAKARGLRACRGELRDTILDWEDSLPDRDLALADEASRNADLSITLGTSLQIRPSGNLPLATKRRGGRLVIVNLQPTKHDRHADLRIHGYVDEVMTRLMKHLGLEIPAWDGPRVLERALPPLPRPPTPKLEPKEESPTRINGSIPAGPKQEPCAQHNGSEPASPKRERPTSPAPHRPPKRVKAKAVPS
Method in brief: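 Single-point screen at 200 μM in a commercial in vitro SIRT6 deacetylation activity kit with Fluor de Lys fluorescence read-out, reported as percent inhibition of deacetylation.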

| Compound | inhibition |
| --- | --- |
| CC(=S)NCCCC[C@H](NC(=O)[C@@H]1CCCN(C(=O)OC(C)(C)C)C1)C(=O)N[C@@H](C)C(=O)O | Active |
| CC(=O)N[C@@H](C)C(=O)N[C@@H](CCCCNC(=O)C=C(C)C)C(=O)N[C@@H](C)C(=O)O | 26% |
| CC(=[Se])NCCCC[C@H](NC(=O)OCc1ccccc1)C(=O)Nc1ccccc1 | 62% |
| CSCC[C@H](NC(=O)[C@H](CC(C)C)NC(=O)[C@H](CCCCNC(C)=S)NC(=O)[C@H](CCCCN)NC(=O)[C@@H](N)Cc1cnc[nH]1)C(=O)O (H-HK[Lys(Thioacetyl)]LM-OH) | 62% |
| CSCC[C@H](NC(=O)[C@@H](NC(=O)[C@H](CCCCNC(C)=S)NC(=O)[C@H](CC(=O)O)NC(=O)[C@@H](N)CO)[C@@H](C)O)C(=O)O (H-SD[Lys(Thioacetyl)]TM-OH) | 35% |
| CC(=O)N[C@@H](C)C(=O)N[C@@H](CCCCNC(C)=S)C(=O)N[C@@H](C)C(=O)O | 54% |
| CC(=S)NCCCC[C@H](NC(=O)OCc1ccccc1)C(=O)NC1CCCCC1 | Active |
| CSCC[C@H](NC(=O)[C@H](CC(C)C)NC(=O)[C@H](CCCCNC(C)=S)NC(=O)[C@H](CCCCN)NC(=O)[C@H](C)N)C(=O)O (H-AK[Lys(Thioacetyl)]LM-OH) | 91% |
| CC(=S)NCCCC[C@H](NC(=O)OCc1ccccc1)C(=O)Nc1ccccc1 | 36% |
| CC(=O)N[C@@H](C)C(=O)N[C@@H](CCCCNC(=S)CC(C)C)C(=O)N[C@@H](C)C(=O)O | Active |
| CC(=O)N[C@@H](C)C(=O)N[C@@H](CCCCNC(=O)CC(C)C)C(=O)N[C@@H](C)C(=O)O | Active |
| CC(=S)NCCCC[C@H](NC(=O)CCc1ccccc1)C(=O)N[C@@H](C)C(=O)O | Active |

These compounds were tested against T1, NAD-dependent protein deacylase sirtuin-6 (assay: Inhibition of human recombinant SIRT6 assessed as 7-amino-4-methylcoumarin labelled Arg-His-Lys-Lys(epsilon-acetyl) substrate deacetylation after 90 mins by Fluor-de-Lys assay).
Method in brief: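 Commercial in vitro SIRT6 deacetylation kit with Fluor de Lys read-out. The IC50 was determined in two separate runs, each in triplicate, and reported as the average of the six measurements.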

| Compound | IC50 [µM] |
| --- | --- |
| CC(=[Se])NCCCC[C@H](NC(=O)OCc1ccccc1)C(=O)Nc1ccccc1 | 285 |
| CSCC[C@H](NC(=O)[C@H](CC(C)C)NC(=O)[C@H](CCCCNC(C)=S)NC(=O)[C@H](CCCCN)NC(=O)[C@@H](N)Cc1cnc[nH]1)C(=O)O (H-HK[Lys(Thioacetyl)]LM-OH) | 78 |
| CSCC[C@H](NC(=O)[C@H](CC(C)C)NC(=O)[C@H](CCCCNC(C)=S)NC(=O)[C@H](CCCCN)NC(=O)[C@H](C)N)C(=O)O (H-AK[Lys(Thioacetyl)]LM-OH) | 47 |

These compounds were tested against T1, NAD-dependent protein deacylase sirtuin-6 (assay: Inhibition of N-terminal His-tagged human recombinant SIRT6 (13 to 308) expressed in Escherichia coli Rosetta2 cells assessed as FdL-1 peptide substrate deacetylation at 100 uM after 45 mins by Fluor-de-Lys assay).

| Compound | inhibition [%] |
| --- | --- |
| Nc1cc2c(nc3c4ccccc4ccc3[n+]2-c2cccc3ccccc23)c2ccccc12 | 25 |
| O=C1c2ccccc2C(=O)c2c(Nc3cc4c5c(ccc6c7ccc8c9c(cc(Nc%10cccc%11c%10C(=O)c%10ccccc%10C%11=O)c(c3c56)c97)-c3ccccc3C8=O)C(=O)c3ccccc3-4)cccc21 | 25 |
| O=C(C[n+]1ccc2ccccc2c1)c1ccc2ccc3ccccc3c2c1 | 25 |
| CN1C[C@H](C(=O)N[C@]2(C)O[C@@]3(O)[C@@H]4CCCN4C(=O)[C@H](Cc4ccccc4)N3C2=O)C=C2c3cccc4[nH]cc(c34)C[C@H]21 | 25 |
| Nc1cc2c(nc3c4ccccc4c(N)cc3[n+]2-c2cccc3ccccc23)c2ccccc12 | 25 |
| O=C1c2ccccc2C(=O)c2c1ccc(N1C(=O)c3ccccc3C1=O)c2-c1c(N2C(=O)c3ccccc3C2=O)ccc2c1C(=O)c1ccccc1C2=O | 25 |
